Active and inactive are the calls of the source. No cut-off for these calls is given here. Bounds are passed on as bounds.

The species named for test [1] is Rattus norvegicus. The experiment in a line: Ability to inhibit the release of extravasated dye in the rat peritoneal fluids by 50%. In kind it is functional, organism-based. The method, boiled down:
(§1)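 Rats sensitized ip with 2 mL of 1:5 rat antiserum in isotonic saline. 2 h later, 0.3 mL 5% Pontamine Sky Blue given iv, then after 30 s ip challenge with 5 mL Tyrode (heparin 50 μg/mL, ovalbumin 0.4 mg/mL). Compound ip in 1 mL saline 30 s before antigen; dose expressed as concentration in the 6 mL injected. Peritoneal fluid collected 5 min post-challenge.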

The species named for test [2] is Rattus norvegicus. The experiment in a line: Ability to inhibit the release of histamine in the rat peritoneal fluids by 50%. It counts as functional, organism-based. The method, boiled down:
as §1

Test [3] concerns the target Histamine H1 receptor (Cavia porcellus) (UniProt P31389). The test can be described thus: H1-antihistamine activity on guinea pig ileum; Inactive. It counts as functional, tissue-based. Summed up: (§2)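 Isolated guinea pig ileum under about 1 g tension, isotonic recording, histamine contractions. Method a: histamine curves repeated at rising antagonist levels in Tyrode; pA2 from a Schild plot of log(CR−1). Methods b/c: antagonist given 10 min (b) or 30 s (c) before double the ~50%-response histamine dose.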

The target in another test is Histamine H1 receptor (Cavia porcellus, UniProt P31389). The experiment in a line: H1-antihistamine activity on guinea pig ileum. In kind it is functional, tissue-based. The conditions noted are these: read-out: pA2 (converted). Summed up: as §2
Chain of Histamine H1 receptor (P31389 whole entry): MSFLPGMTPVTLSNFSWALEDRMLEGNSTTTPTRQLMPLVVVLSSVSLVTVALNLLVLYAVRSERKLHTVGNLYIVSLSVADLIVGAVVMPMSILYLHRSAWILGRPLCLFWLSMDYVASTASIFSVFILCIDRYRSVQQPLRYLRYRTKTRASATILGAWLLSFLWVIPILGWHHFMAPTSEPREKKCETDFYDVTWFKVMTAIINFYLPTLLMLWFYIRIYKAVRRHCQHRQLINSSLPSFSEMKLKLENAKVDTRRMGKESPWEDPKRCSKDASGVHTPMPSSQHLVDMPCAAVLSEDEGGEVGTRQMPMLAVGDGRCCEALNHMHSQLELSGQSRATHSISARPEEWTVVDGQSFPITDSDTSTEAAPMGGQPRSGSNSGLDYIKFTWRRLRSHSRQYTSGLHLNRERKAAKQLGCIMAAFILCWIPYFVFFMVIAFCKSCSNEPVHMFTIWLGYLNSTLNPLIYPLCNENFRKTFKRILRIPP

Chain of Histamine H1 receptor (Cavia porcellus) (P31389 whole entry): as above

The IC50 is the concentration that inhibits the measured activity by half. Take `O=c1oc2cc(OCC(O)CN3CCN(Cc4ccc(Cl)cc4)CC3)ccc2c(O)c1[N+](=O)[O-]` (stereo not drawn): the 50% inhibitory concentration (IC50) in the test listed under Rattus norvegicus [1] was 20 µM; in the test filed under Rattus norvegicus [2], under 2 µM.
As for `O=C(O)c1cc(=O)c2c(OCC(O)COc3cccc4oc(C(=O)O)cc(=O)c34)cccc2o1` [CROMOLYN SODIUM], the pA2 result in test [3] was “inactive”. Further, the 50% inhibitory concentration (IC50) came to 5.8 µM in the test listed under Rattus norvegicus [1] and 0.74 µM in the test filed under Rattus norvegicus [2].
As for `CCCc1c(OCC(O)CN2CCN(Cc3ccc(Cl)cc3)CC2)ccc2c(O)c([N+](=O)[O-])c(=O)oc12` (stereo not drawn), the concentration for half-maximal inhibition (IC50) worked out at 16 µM in the test listed under Rattus norvegicus [1] and 2.6 µM in the test listed under Rattus norvegicus [2].
Take `O=c1oc2cc(CN3CCN(Cc4ccc(Cl)cc4)CC3)ccc2c(O)c1[N+](=O)[O-]`: the values for the half-maximal inhibitory concentration (IC50) in the test listed under Rattus norvegicus [1] and in the test listed under Rattus norvegicus [2] were 83 µM and 14 µM, respectively.
On the same counts, the results for `COc1ccc(CN(CCN(C)C)c2ccccn2)cc1` [PYRILAMINE] are 29 µM and over 200 µM.
Turning to `O=c1oc2cc(OCCCN3CCN(Cc4ccc(Cl)cc4)CC3)ccc2c(O)c1[N+](=O)[O-]`, at Histamine H1 receptor, the Kb is 0.001 µM. In addition, the half-maximal inhibitory concentration (IC50) came to 5.8 µM in the test listed under Rattus norvegicus [1] and 1.9 µM in the test listed under Rattus norvegicus [2].
As for `O=c1oc2cc(OCCN3CCN(Cc4ccc(Cl)cc4)CC3)ccc2c(O)c1[N+](=O)[O-]`, at Histamine H1 receptor, the Kb was 0.158 µM. This compound came in with an IC50 in the test filed under Rattus norvegicus [1] of 100 µM.
In the case of `CN1CCN(CCCOc2ccc3c(O)c([N+](=O)[O-])c(=O)oc3c2)CC1`, on Histamine H1 receptor, the Kb was 100 µM. In addition, the concentration for half-maximal inhibition (IC50) in the test filed under Rattus norvegicus [1] was 13 µM; in the test listed under Rattus norvegicus [2], under 2 µM.
In the case of `O=c1oc2cc(OCCCN3CCN(Cc4ccccc4)CC3)ccc2c(O)c1[N+](=O)[O-]`, the IC50 in the test listed under Rattus norvegicus [1] was over 200 µM; in the test listed under Rattus norvegicus [2], 28 µM.
On the same counts, the results for `CN1CCC(=C2c3ccccc3CC(=O)c3sccc32)CC1` [KETOTIFEN] are 9.1 µM and over 200 µM.

For the origin of these results see ChEMBL document CHEMBL1122518, “N-benzylpiperazino derivatives of 3-nitro-4-hydroxycoumarin with H1 antihistamine and mast cell stabilizing properties” (J Med Chem, 1984).
